Measurements reported in ChEMBL document CHEMBL1921714, “Discovery of aminobenzyloxyarylamides as κ opioid receptor selective antagonists: application to preclinical development of a κ opioid receptor antagonist receptor occupancy tracer” (J Med Chem, 2011).
pKi: −log10 of the molar value. Calls of active or inactive are those of the source. The rule behind the calls is not given here.

The compounds below were run on CHO (assay: Selectivity ratio of Kb for human opioid mu receptor expressed in CHO cells to Kb for human opioid kappa receptor expressed in CHO cells). Details: not given.
Format: cell-based
In short: (§1)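 Kb ratios from antagonist [35S]GTP-γ-S SPA on CHO (κ, μ) or HEK293 (δ) membranes. Agonists at about 80% maximal: U69,593 300 nM (κ), DAMGO 1 μM (μ), DPDPE 30 nM (δ). 11-point curves, top 1 or 10 μM. Nonspecific binding: NorBNI, naltrexone or naltriben, each 10 μM. Kb = IC50/(1+D/EC50); geometric means with SEM.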
With `NC(=O)c1ccc(Oc2ccc(CNCc3ccccc3)cc2)nc1` the Ratio was 1. `NC(=O)c1ccc(Oc2ccc(CN3CCC[C@H]3c3cccc(F)c3)cc2)c(F)c1` was tested, and the Ratio was 14. `CC(C)[C@@H](CN1CC[C@@](C)(c2cccc(O)c2)[C@@H](C)C1)NC(=O)[C@H]1Cc2ccc(O)cc2CN1C` gave a Ratio of 69.

What follows are compounds tested against T1, Delta-type opioid receptor (Homo sapiens, UniProt P41143) (assay: Displacement of [3H]diprenorphine from human opioid delta receptor expressed in HEK293 cells after 120 mins by scintillation counting). Details: not given.
T1 sequence (P41143 whole entry): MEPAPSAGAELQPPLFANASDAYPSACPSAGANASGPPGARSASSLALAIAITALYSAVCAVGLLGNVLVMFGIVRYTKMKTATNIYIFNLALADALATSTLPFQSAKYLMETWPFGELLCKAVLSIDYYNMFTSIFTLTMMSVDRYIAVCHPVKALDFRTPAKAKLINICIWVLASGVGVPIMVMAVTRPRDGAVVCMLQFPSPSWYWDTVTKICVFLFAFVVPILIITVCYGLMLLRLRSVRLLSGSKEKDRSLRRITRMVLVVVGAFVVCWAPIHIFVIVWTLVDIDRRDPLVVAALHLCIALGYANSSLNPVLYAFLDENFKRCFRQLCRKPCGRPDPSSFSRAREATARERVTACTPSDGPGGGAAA
Format: cell-based
In short: (§2)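 11-point curves, 0.01 nM–1 μM final. 120 min at 22 °C, then filtration and scintillation counting. Nonspecific binding set by 10 μM naltrexone. Four-parameter IC50; Ki by Cheng–Prusoff.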
Work on `COC(=O)N1CCN(C(=O)Cc2ccc(Cl)c(Cl)c2)[C@H](CN2CCCC2)C1` yielded a pKi of 6.37. `NC(=O)c1ccc(Oc2ccc(CNCc3ccccc3)cc2)nc1` gave a pKi of 7.56. `NC(=O)c1ccc(Oc2ccc(CN3CCC[C@H]3c3cccc(F)c3)cc2)c(F)c1` was tested, and the pKi was 6.68. In the case of `CC(C)[C@@H](CN1CC[C@@](C)(c2cccc(O)c2)[C@@H](C)C1)NC(=O)[C@H]1Cc2ccc(O)cc2CN1C`, the pKi was under 6.30.

Each compound was assayed on Rattus norvegicus (assay: Reversal of […] in po dosed rat). Details: not given.
Format: functional
Compound `NC(=O)c1ccc(Oc2ccc(CN3CCC[C@H]3c3cccc(F)c3)cc2)c(F)c1` has an ED50 of 30 mg/kg.

What follows are compounds tested against T2, Mu-type opioid receptor (Homo sapiens, UniProt P35372) (assay: Displacement of [3H]diprenorphine from human opioid mu receptor expressed in CHO cells after 120 mins by scintillation counting). Details: not given.
T2 sequence (P35372 whole entry): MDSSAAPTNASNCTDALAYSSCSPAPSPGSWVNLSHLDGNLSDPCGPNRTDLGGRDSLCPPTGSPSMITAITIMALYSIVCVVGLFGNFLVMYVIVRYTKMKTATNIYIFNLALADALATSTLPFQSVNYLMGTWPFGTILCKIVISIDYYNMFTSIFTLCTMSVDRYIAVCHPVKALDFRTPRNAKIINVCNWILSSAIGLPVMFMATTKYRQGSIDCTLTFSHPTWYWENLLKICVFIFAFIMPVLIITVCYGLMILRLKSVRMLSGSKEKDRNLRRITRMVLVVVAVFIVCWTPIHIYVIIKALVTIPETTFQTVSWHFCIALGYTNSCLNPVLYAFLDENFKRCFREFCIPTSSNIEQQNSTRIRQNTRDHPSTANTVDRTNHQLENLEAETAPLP
Format: cell-based
In short: as §2
For `COC(=O)N1CCN(C(=O)Cc2ccc(Cl)c(Cl)c2)[C@H](CN2CCCC2)C1`, the pKi was 7.46. For `NC(=O)c1ccc(Oc2ccc(CNCc3ccccc3)cc2)nc1`, the pKi was 8.61. With `NC(=O)c1ccc(Oc2ccc(CN3CCC[C@H]3c3cccc(F)c3)cc2)c(F)c1` the pKi was 7.45. Compound `CC(C)[C@@H](CN1CC[C@@](C)(c2cccc(O)c2)[C@@H](C)C1)NC(=O)[C@H]1Cc2ccc(O)cc2CN1C` has a pKi of 7.51.

The compounds below were run on Striatum (assay: Drug uptake in rat striatum at 3 ug/kg, iv measured after 40 mins by LC/MS-MS analysis). Details: in vivo, 0.003 mg/kg.
Format: ADME, organism-based
In short: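 Groups of four rats received a single iv tracer dose and were killed 20 or 40 min later. Striatum was weighed, homogenized in 4 volumes acetonitrile/0.1% formic acid and centrifuged. The supernatant was diluted and analysed by LC/MS/MS against standards spiked into naive rat brain. %SUV = tissue amount/injected dose × 100.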
`CC(C)[C@@H](CN1CC[C@@](C)(c2cccc(O)c2)[C@@H](C)C1)NC(=O)[C@H]1Cc2ccc(O)cc2CN1C` was tested, and the SUV was 23%.

These compounds were tested against T2, Mu-type opioid receptor (assay: Agonist activity at human opioid mu receptor expressed in CHO cells assessed as stimulation of [35S]-GTPgammaS binding at 10 uM). Details: not given.
Format: functional, cell-based
In short: (§3)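 Agonist mode: membranes from CHO (κ, μ) or HEK293 (δ) cells expressing cloned human receptors, no agonist added, tested at up to 10 μM. [35S]GTP-γ-S (0.5 nM final) binding in HEPES pH 7.4, MgCl2, NaCl, EDTA, DTT, 200 μM GDP. Read by WGA SPA beads after 2 h (δ) or 4 h (κ, μ) at room temperature, then 4 °C overnight.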
For `COC(=O)N1CCN(C(=O)Cc2ccc(Cl)c(Cl)c2)[C@H](CN2CCCC2)C1`, the Activity was “inactive”. `NC(=O)c1ccc(Oc2ccc(CNCc3ccccc3)cc2)nc1` was tested, and the Activity was “inactive”. `NC(=O)c1ccc(Oc2ccc(CN3CCC[C@H]3c3cccc(F)c3)cc2)c(F)c1` was tested, and the Activity was “inactive”. `CC(C)[C@@H](CN1CC[C@@](C)(c2cccc(O)c2)[C@@H](C)C1)NC(=O)[C@H]1Cc2ccc(O)cc2CN1C` was tested, and the Activity was “inactive”.

These compounds were tested against T1, Delta-type opioid receptor (assay: Antagonist activity at human opioid delta receptor expressed in HEK293 cells assessed as inhibition of DPDPE-induced [35S]GTP-gamma-S binding after 4 hrs by scintillation counting). Details: not given.
Format: functional, cell-based
For `NC(=O)c1ccc(Oc2ccc(CNCc3ccccc3)cc2)nc1`, the Kb was 60.3 nM. `NC(=O)c1ccc(Oc2ccc(CN3CCC[C@H]3c3cccc(F)c3)cc2)c(F)c1` gave a Kb of 293 nM. `CC(C)[C@@H](CN1CC[C@@](C)(c2cccc(O)c2)[C@@H](C)C1)NC(=O)[C@H]1Cc2ccc(O)cc2CN1C` gave a Kb of 619 nM.

What follows are compounds tested against T3, Kappa-type opioid receptor (Homo sapiens, UniProt P41145) (assay: Agonist activity at human opioid kappa receptor expressed in CHO cells assessed as stimulation of [35S]-GTPgammaS binding at 10 uM). Details: not given.
T3 sequence (P41145 whole entry): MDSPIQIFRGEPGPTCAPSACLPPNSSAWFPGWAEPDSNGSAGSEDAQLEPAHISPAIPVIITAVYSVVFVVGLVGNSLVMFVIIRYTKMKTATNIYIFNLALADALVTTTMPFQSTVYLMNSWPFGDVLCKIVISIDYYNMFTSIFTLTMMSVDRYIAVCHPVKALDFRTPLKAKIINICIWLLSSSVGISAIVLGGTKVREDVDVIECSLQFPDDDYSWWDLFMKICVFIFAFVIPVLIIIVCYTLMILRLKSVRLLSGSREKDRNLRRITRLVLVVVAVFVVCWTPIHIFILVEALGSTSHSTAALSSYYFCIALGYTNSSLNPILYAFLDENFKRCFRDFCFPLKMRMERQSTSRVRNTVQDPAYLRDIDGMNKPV
Format: functional, cell-based
In short: as §3
`COC(=O)N1CCN(C(=O)Cc2ccc(Cl)c(Cl)c2)[C@H](CN2CCCC2)C1` was tested, and the Activity was “inactive”. `NC(=O)c1ccc(Oc2ccc(CNCc3ccccc3)cc2)nc1` was tested, and the Activity was “inactive”. For `NC(=O)c1ccc(Oc2ccc(CN3CCC[C@H]3c3cccc(F)c3)cc2)c(F)c1`, the Activity was “inactive”. With `CC(C)[C@@H](CN1CC[C@@](C)(c2cccc(O)c2)[C@@H](C)C1)NC(=O)[C@H]1Cc2ccc(O)cc2CN1C` the Activity was “inactive”.

These compounds were tested against T1, Delta-type opioid receptor (assay: Agonist activity at human opioid delta receptor expressed in HEK293 cells assessed as stimulation of [35S]-GTPgammaS binding at 10 uM). Details: not given.
Format: functional, cell-based
In short: as §3
For `COC(=O)N1CCN(C(=O)Cc2ccc(Cl)c(Cl)c2)[C@H](CN2CCCC2)C1`, the Activity was “inactive”. In the case of `NC(=O)c1ccc(Oc2ccc(CNCc3ccccc3)cc2)nc1`, the Activity was “inactive”. With `NC(=O)c1ccc(Oc2ccc(CN3CCC[C@H]3c3cccc(F)c3)cc2)c(F)c1` the Activity was “inactive”. For `CC(C)[C@@H](CN1CC[C@@](C)(c2cccc(O)c2)[C@@H](C)C1)NC(=O)[C@H]1Cc2ccc(O)cc2CN1C`, the Activity was “inactive”.

Each compound was assayed on HEK293 (assay: Selectivity ratio of Ki for human opioid delta receptor expressed in HEK293 cells to Ki for human opioid kappa receptor expressed in CHO cells). Details: not given.
Format: cell-based
Compound `COC(=O)N1CCN(C(=O)Cc2ccc(Cl)c(Cl)c2)[C@H](CN2CCCC2)C1` has a Ratio Ki of 841. `NC(=O)c1ccc(Oc2ccc(CNCc3ccccc3)cc2)nc1` was tested, and the Ratio Ki was 16. For `NC(=O)c1ccc(Oc2ccc(CN3CCC[C@H]3c3cccc(F)c3)cc2)c(F)c1`, the Ratio Ki was 373. `CC(C)[C@@H](CN1CC[C@@](C)(c2cccc(O)c2)[C@@H](C)C1)NC(=O)[C@H]1Cc2ccc(O)cc2CN1C` showed a Ratio Ki of over 3200.

What follows are compounds tested against T3, Kappa-type opioid receptor (assay: Displacement of [3H]diprenorphine from human opioid kappa receptor expressed in CHO cells after 120 mins by scintillation counting). Details: not given.
Format: cell-based
In short: as §2
`COC(=O)N1CCN(C(=O)Cc2ccc(Cl)c(Cl)c2)[C@H](CN2CCCC2)C1` showed a pKi of 9.30. For `NC(=O)c1ccc(Oc2ccc(CNCc3ccccc3)cc2)nc1`, the pKi was 8.75. `NC(=O)c1ccc(Oc2ccc(CN3CCC[C@H]3c3cccc(F)c3)cc2)c(F)c1` showed a pKi of 9.25. Work on `CC(C)[C@@H](CN1CC[C@@](C)(c2cccc(O)c2)[C@@H](C)C1)NC(=O)[C@H]1Cc2ccc(O)cc2CN1C` yielded a pKi of 9.82.

The compounds below were run on HEK293 (assay: Selectivity ratio of Kb for human opioid delta receptor expressed in HEK293 cells to Kb for human opioid kappa receptor expressed in CHO cells). Details: not given.
Format: cell-based
In short: as §1
`NC(=O)c1ccc(Oc2ccc(CNCc3ccccc3)cc2)nc1` showed a Ratio of 14. In the case of `NC(=O)c1ccc(Oc2ccc(CN3CCC[C@H]3c3cccc(F)c3)cc2)c(F)c1`, the Ratio was 187. `CC(C)[C@@H](CN1CC[C@@](C)(c2cccc(O)c2)[C@@H](C)C1)NC(=O)[C@H]1Cc2ccc(O)cc2CN1C` was tested, and the Ratio was 3820.

The compounds below were run on Rattus norvegicus (assay: In vivo receptor occupancy of opioid kappa in iv dosed rat striatum after 40 mins by 3-Chloro-4-[4-[ [ (2S)-2-(3-pyridyl)pyrrolidin-1-yl]methyl]phenoxy]- benzamide displacement assay). Details: not given.
Format: functional
In the case of `NC(=O)c1ccc(Oc2ccc(CN3CCC[C@H]3c3cccc(F)c3)cc2)c(F)c1`, the ED50 was 0.06 mg/kg.

Each compound was assayed on Rattus norvegicus (assay: Antinociceptive activity in po dosed rat assessed as reversal of agonist […]-induced pain by formalin test). Details: not given.
Format: functional
Compound `NC(=O)c1ccc(Oc2ccc(CN3CCC[C@H]3c3cccc(F)c3)cc2)c(F)c1` has an ED50 of 0.24 mg/kg.

Each compound was assayed on CHO (assay: Selectivity ratio of Ki for human opioid mu receptor expressed in CHO cells to Ki for human opioid kappa receptor expressed in CHO cells). Details: not given.
Format: cell-based
With `COC(=O)N1CCN(C(=O)Cc2ccc(Cl)c(Cl)c2)[C@H](CN2CCCC2)C1` the Ratio Ki was 69. Compound `NC(=O)c1ccc(Oc2ccc(CNCc3ccccc3)cc2)nc1` has a Ratio Ki of 1. Compound `NC(=O)c1ccc(Oc2ccc(CN3CCC[C@H]3c3cccc(F)c3)cc2)c(F)c1` has a Ratio Ki of 63. For `CC(C)[C@@H](CN1CC[C@@](C)(c2cccc(O)c2)[C@@H](C)C1)NC(=O)[C@H]1Cc2ccc(O)cc2CN1C`, the Ratio Ki was 201.

What follows are compounds tested against T3, Kappa-type opioid receptor (assay: Antagonist activity at human opioid kappa receptor expressed in CHO cells assessed as inhibition of U69593-induced [35S]GTP-gamma-S binding after 4 hrs by scintillation counting). Details: not given.
Format: functional, cell-based
`NC(=O)c1ccc(Oc2ccc(CNCc3ccccc3)cc2)nc1` gave a Kb of 4.33 nM. Work on `NC(=O)c1ccc(Oc2ccc(CN3CCC[C@H]3c3cccc(F)c3)cc2)c(F)c1` yielded a Kb of 1.57 nM. In the case of `CC(C)[C@@H](CN1CC[C@@](C)(c2cccc(O)c2)[C@@H](C)C1)NC(=O)[C@H]1Cc2ccc(O)cc2CN1C`, the Kb was 0.162 nM.

What follows are compounds tested against T2, Mu-type opioid receptor (assay: Antagonist activity at human opioid mu receptor expressed in CHO cells assessed as inhibition of DAMGO-induced [35S]GTP-gamma-S binding after 4 hrs by scintillation counting). Details: not given.
Format: functional, cell-based
With `NC(=O)c1ccc(Oc2ccc(CNCc3ccccc3)cc2)nc1` the Kb was 3.8 nM. `NC(=O)c1ccc(Oc2ccc(CN3CCC[C@H]3c3cccc(F)c3)cc2)c(F)c1` was tested, and the Kb was 21.3 nM. Work on `CC(C)[C@@H](CN1CC[C@@](C)(c2cccc(O)c2)[C@@H](C)C1)NC(=O)[C@H]1Cc2ccc(O)cc2CN1C` yielded a Kb of 11.2 nM.

The compounds below were run on Nucleic Acid (assay: Ratio of drug uptake in striatum to cerebellum in rat at 3 ug/kg, iv measured after 40 mins by LC/MS/MS analysis). Details: in vivo, 0.003 mg/kg.
Format: ADME, organism-based
In short: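 Groups of four rats were given iv tracer and killed 20 or 40 min after dosing. Striatum (total binding) and cerebellum (nonspecific, null region) were extracted in acetonitrile/0.1% formic acid and quantified by LC/MS/MS. Binding potential was calculated as (striatum/cerebellum concentration) − 1.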
`NC(=O)c1ccc(Oc2ccc(CN3CCC[C@H]3c3cccc(F)c3)cc2)c(F)c1` gave a Ratio of 0.2.

Each compound was assayed on Striatum (assay: Drug uptake in rat striatum at 1.5 ug/kg, iv measured after 40 mins by LC/MS-MS analysis). Details: in vivo, 0.0015 mg/kg.
Format: ADME, organism-based
In short: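 Groups of four rats received a single iv tracer dose and were killed 20 or 40 min later. Striatum was weighed, sonicated in 4 volumes of acetonitrile with 0.1% formic acid, and centrifuged. The supernatant was diluted with water and analysed by C18 LC/MS/MS (precursor-to-product ion transition) against standards spiked into naive rat brain. %SUV = (tissue amount / injected dose) × 100.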
In the case of `COC(=O)N1CCN(C(=O)Cc2ccc(Cl)c(Cl)c2)[C@H](CN2CCCC2)C1`, the SUV was 50%.

Each compound was assayed on Nucleic Acid (assay: Ratio of drug uptake in striatum to cerebellum in rat at 1.5 ug/kg, iv measured after 40 mins by LC/MS/MS analysis). Details: in vivo, 0.0015 mg/kg.
Format: ADME, organism-based
In short: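 Rats (groups of four) given a single iv tracer dose, killed 20 or 40 min later. Striatum and cerebellum weighed, homogenised by ultrasonic probe in four volumes acetonitrile with 0.1% formic acid, centrifuged, supernatant diluted with water. Read-out is LC/MS/MS on C18 column monitoring precursor-to-product transitions, quantified against standards spiked into untreated rat brain. Binding potential = (striatum/cerebellum) − 1.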
In the case of `COC(=O)N1CCN(C(=O)Cc2ccc(Cl)c(Cl)c2)[C@H](CN2CCCC2)C1`, the Ratio was 1.5.
